From publication PMC3712066 (Diabetes, 2013)

What was measured:
[1] = tested on: rats with streptozotocin-induced diabetes mellitus (STZ-DM); assay: Electroretinography; assay type: in vivo, Sprague-Dawley rats; settings: diabetic rats, SST eye drops 10 mg/mL once daily; scotopic
Outline: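 Scotopic ERG was recorded in both eyes before treatment and on day 14, after at least 1 h dark adaptation. Rats were under isoflurane with 0.5% proparacaine topically. b-wave amplitude and implicit time were measured to ISCEV definitions after scotopic flash (0 db). Animals were STZ-diabetic rats on daily 10 mg/mL drops or saline vehicle. Paired t test within group; means ± SD.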

[2] = tested on: AMPA-induced neurotoxicity; settings: intravitreal administration; cited from earlier work
[3] = tested on: FasL, caspase-8, Bid, active caspase-3, BclxL; assay: Proapoptotic and survival signaling in neuroretina; assay type: in vivo, Sprague-Dawley rats; settings: neuroretina of diabetic rats; SST eye drops 10 mg/mL; Western blot
Outline: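 Neuroretina protein extracts were Western blotted for FasL, caspase-8, Bid, Bim, BclxL and active caspase-3, with α-tubulin as loading control. Autoradiograms were quantified by scanning densitometry as arbitrary units, means ± SD. Tissue came from STZ-diabetic rats given daily 10 mg/mL drops or saline vehicle for 14 days, and from nondiabetic controls.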

[4] = tested on: rats with streptozotocin-induced diabetes mellitus (STZ-DM); assay: Assessment of retinal apoptosis; assay type: in vivo, Sprague-Dawley rats; settings: TUNEL; SST eye drops 10 mg/mL once daily, 15 days
[5] = Ophthalmological examinations; assay type: in vivo, Sprague-Dawley rats; settings: SST eye drops 10 mg/mL, 20 µL once daily; baseline and follow-up (days 7 and 13)
Outline: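 All animals had slit lamp biomicroscopy, indirect ophthalmoscopy and intraocular pressure measurement at baseline and on days 7 and 13 posttreatment. Groups were nondiabetic controls on vehicle, and STZ-diabetic (60 mg/kg i.v.) male Sprague-Dawley rats on once-daily drops of test compound (10 mg/mL) or 0.9% NaCl vehicle.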

[6] = tested on: rats with streptozotocin-induced diabetes mellitus (STZ-DM); assay: Assessment of glial activation; assay type: in vivo, Sprague-Dawley rats; settings: dose-response; SST eye drops 0.5 mg/mL compared with 2 or 10 mg/mL
Outline: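 Male Sprague-Dawley rats made diabetic with STZ 60 mg/kg i.v. (glucose above 250 mg/dL). One drop daily for 14 days, plus one ~1 h before necropsy; saline vehicle; dose-response at 10, 2, 0.5 mg/mL. Paraffin retinal sections blocked in PBS/1% BSA/0.05% Triton X-100. Rabbit anti-GFAP 1:100, 36 h at 4C; Alexa Fluor 568 secondary. Scored 0–5 by GFAP extent, endfeet/GCL to ONL.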

[7] = tested on: glutamate/aspartate transporter (GLAST); assay: GLAST expression in retina; assay type: in vivo, Sprague-Dawley rats; settings: diabetic rats treated with SST eye drops 10 mg/mL
Outline: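 GLAST mRNA by real-time PCR, normalized to β-actin (relative quantification). For protein, paraffin retinal sections were retrieved in 10 mmol/L sodium citrate pH 6.0 and blocked 1 h at room temperature in 2% BSA/0.05% Tween PBS. They were probed with anti-GLAST 1:200, then Alexa Fluor 488 anti-rabbit (1 h), with DAPI. Fluorescence intensity was quantified as for GFAP. Rats were STZ-diabetic on daily drops or saline.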

## Somatostatin [SST]
[1]
  b-wave amplitude, day 14 vs day −1: no reduction of b-wave amplitude was observed
  b-wave implicit time, day 14 vs day −1: did not increase
[2]
  protection of the retina from AMPA-induced neurotoxicity: protects the retina from AMPA-induced neurotoxicity
[3]
  BclxL expression: greatly improved
[4]
  ratio of apoptosis in all retinal layers vs diabetic rats treated with placebo: significantly lower
[5]
  differences in the cornea, pupil size, or intraocular pressure among groups: No significant differences
[6]
  effect in preventing glial activation and apoptosis: significantly lower than that obtained using either 2 or 10 mg/mL
[7]
  diabetes-induced downregulation of GLAST gene and protein expression: this downregulation was prevented
[7]; immunofluorescence
  GLAST protein levels in comparison with nondiabetic rats: even increased
